Data taken from paper PMC9054024 (Science Advances, 2022).
Ends that are not written are not given here. * marks the point of attachment. Biotin = O=C1N[C@H]2[C@H](CS[C@H]2CCCCC(=O)*)N1

Tests used:
[1] = system: HCT116 and Colo320 cells; assay: Viability assay; format: cell-based, human; settings: 48 hours; for effect of addition of cholesterol on viability: 20 μM compound ± cholesterol 20 μM; for cell viability compared to vehicle controls: 20 μM
Summary of the method: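 HCT116 and Colo320 cells were treated 48 h with the indicated agents at 20 μM, including water-soluble cholesterol, alone or combined. Viability was measured by CellTiter-Glo luminescence in triplicate and expressed relative to vehicle-treated cells.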

[2] = molecular target: T1, β-catenin/BCL9 complexes (Homo sapiens, UniProt P35222); assay: BCL9 Co-IP assay in Colo320 and HCT116 cells; format: cell-based; settings: Colo320 and HCT116, 16 hours
T1 sequence (P35222 2-781 limits assumed): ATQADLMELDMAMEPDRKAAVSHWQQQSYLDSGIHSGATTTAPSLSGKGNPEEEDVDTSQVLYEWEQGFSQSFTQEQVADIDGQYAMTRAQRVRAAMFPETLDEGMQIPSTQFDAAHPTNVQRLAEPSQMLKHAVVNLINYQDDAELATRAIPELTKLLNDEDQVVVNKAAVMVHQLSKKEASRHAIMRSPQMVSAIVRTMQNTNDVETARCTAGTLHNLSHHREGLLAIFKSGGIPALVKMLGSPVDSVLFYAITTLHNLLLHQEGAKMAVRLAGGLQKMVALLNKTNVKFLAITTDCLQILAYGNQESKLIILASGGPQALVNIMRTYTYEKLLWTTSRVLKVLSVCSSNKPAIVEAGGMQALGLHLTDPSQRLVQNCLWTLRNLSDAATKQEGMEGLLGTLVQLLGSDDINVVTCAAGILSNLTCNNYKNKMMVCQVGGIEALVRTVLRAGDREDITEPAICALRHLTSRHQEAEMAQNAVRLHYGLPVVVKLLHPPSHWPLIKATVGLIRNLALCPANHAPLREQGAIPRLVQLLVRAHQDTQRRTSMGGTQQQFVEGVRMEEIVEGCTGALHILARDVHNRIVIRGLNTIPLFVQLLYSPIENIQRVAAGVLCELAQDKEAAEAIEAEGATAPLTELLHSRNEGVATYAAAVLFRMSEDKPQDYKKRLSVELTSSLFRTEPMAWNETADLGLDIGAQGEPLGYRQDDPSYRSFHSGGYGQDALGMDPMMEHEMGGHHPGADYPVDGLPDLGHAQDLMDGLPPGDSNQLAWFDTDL
Summary of the method: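 Colo320 and HCT116 cells (with 4T1) were treated for 16 h with DMSO vehicle or 1, 10 or 20 μM compound. Nuclei were isolated and digested with hypotonic and digestion buffers, and nuclear protein was quantified by Bradford. 800 μg nuclear extract was immunoprecipitated overnight at 4°C with 3.5 μg anti-BCL9, with normal rabbit IgG as negative control, then immunoblotted.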

[3] = system: AXIN2, CD44, PARP; assay: Immunoblots of β-catenin–independent cell line RKO; format: cell-based, human; settings: RKO cells
Summary of the method: (§1)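 HCT116 (McCoy's), Colo320 (RPMI 1640) and RKO (DMEM) were grown with 10% FBS at 37°C, 5% CO2, with DMSO as vehicle. Membranes were probed overnight at 4°C with primary antibodies in blocking buffer, then HRP secondary, and detected by chemiluminescence. Densitometry was normalized to actin.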

[4] = system: Wnt transcriptional activity; assay: Dual-luciferase Wnt reporter assay in Colo320 and HCT116 cells; format: cell-based, human; settings: 16 hours, versus vehicle
Summary of the method: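 Stable reporter cells came from lentiviral transduction: firefly luciferase under a 7XTCF promoter and Renilla luciferase under an EF1alpha promoter. 30,000 cells/well were treated 16 h with DMSO vehicle or increasing compound concentrations. Firefly and Renilla signals were read by Dual-Glo, in triplicate.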

[5] = molecular target: T2, β-catenin complexes with E-cadherin (Homo sapiens, UniProt P35222); assay: β-catenin Co-IP assay in DLD-1 cells; format: cell-based
T2 sequence (P35222 2-781 limits assumed): T1 sequence (P35222 2-781 limits assumed)
T2 sequence (P12830 155-882 partner): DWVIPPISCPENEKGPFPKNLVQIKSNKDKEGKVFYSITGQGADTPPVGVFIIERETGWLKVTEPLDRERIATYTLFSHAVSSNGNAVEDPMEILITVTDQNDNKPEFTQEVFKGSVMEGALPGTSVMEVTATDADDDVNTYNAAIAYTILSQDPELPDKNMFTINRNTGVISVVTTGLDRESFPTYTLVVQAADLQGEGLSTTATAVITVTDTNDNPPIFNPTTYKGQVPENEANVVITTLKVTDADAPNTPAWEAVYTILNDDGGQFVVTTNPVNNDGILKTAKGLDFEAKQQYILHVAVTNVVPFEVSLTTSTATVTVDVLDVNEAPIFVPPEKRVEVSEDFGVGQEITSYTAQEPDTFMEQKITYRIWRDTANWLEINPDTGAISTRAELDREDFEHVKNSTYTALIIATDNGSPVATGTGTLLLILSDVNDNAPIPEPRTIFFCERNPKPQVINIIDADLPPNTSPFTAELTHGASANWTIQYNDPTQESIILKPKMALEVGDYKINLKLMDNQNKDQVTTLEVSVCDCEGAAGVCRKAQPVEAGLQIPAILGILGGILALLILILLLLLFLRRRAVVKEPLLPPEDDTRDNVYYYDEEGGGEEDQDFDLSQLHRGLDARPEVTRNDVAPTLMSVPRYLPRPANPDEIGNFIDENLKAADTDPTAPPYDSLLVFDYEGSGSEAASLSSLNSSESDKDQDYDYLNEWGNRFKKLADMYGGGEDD
Summary of the method: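 DLD-1 cells treated 16 h with DMSO vehicle or 1, 10 or 20 μM compound, then lysed in whole-cell lysis buffer. 800 μg extract incubated with 3.5 μg anti-β-catenin, with normal rabbit IgG as negative control. Protein G magnetic beads added for 1 h at 4°C, washed four times (150 mM NaCl) and eluted in reducing buffer. 2% input included. Immunoblotting used chemiluminescence and actin-normalised densitometry.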

[6] = system: AXIN2, CD44, PARP, ABC; assay: Immunoblots of β-catenin–dependent cell lines Colo320 and HCT116; format: cell-based, human; settings: Colo320 and HCT116, 24 and 48 hours
Summary of the method: as §1

[7] = system: Colo320 and HCT116 cells; assay: Proliferation assay, β-catenin–dependent cell lines; format: cell-based, human; settings: 5, 10, or 20 μM; 24, 48, 72, and 96 hours
Summary of the method: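 Colo320, HCT116 and RKO cells were seeded in triplicate at 3000 cells/well and treated with DMSO vehicle or 5, 10 or 20 μM compound. Proliferation was measured by CellTiter-Glo 2.0 luminescence, relative to the respective baseline readings.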

[8] = system: Wnt target genes AXIN2 and CD44; assay: RT-qPCR of Wnt target genes in Colo320 and HCT116 cells; format: cell-based, human; settings: 10 or 20 μM for 6, 24, and 48 hours
Summary of the method: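 Colo320 and HCT116 cells treated with DMSO vehicle or 10 or 20 μM compound for 6, 24 and 48 h. Total RNA isolated with TRIzol, reverse-transcribed, and SYBR Green qPCR run. Expression normalised to B2M and PMM1 or GAPDH by the ΔΔCT method.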

[9] = system: HCT116 cells; assay: Fluorescent staining of lipids and cholesterol in HCT116 cells; format: cell-based, human; settings: treated for 24 and 48 hours
Summary of the method: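 HCT116 cells in glass-bottomed dishes treated with vehicle or 20 μM compound for 4, 8, 24 and 48 h. Fixed in 4% paraformaldehyde, stained with 2 μM BODIPY 493/503 for 15 min plus DAPI (1 μg/ml). Cholesterol stained with a filipin III kit. For localisation at 48 h, filipin was combined with anti-SERCA-ATPase (ER) or LipidSpot (lipid droplets). Imaged with a ×40 dry objective.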

[10] = molecular target: human CTNNB1 region 141-305 (short protein) (human) (UniProt P35222); assay: ITC
[11] = molecular target: T3, full-length recombinant β-catenin (1 to 781 amino acids, 88 kDa) (human, UniProt P35222 1-781); assay: AlphaScreen or HTRF
T3 sequence: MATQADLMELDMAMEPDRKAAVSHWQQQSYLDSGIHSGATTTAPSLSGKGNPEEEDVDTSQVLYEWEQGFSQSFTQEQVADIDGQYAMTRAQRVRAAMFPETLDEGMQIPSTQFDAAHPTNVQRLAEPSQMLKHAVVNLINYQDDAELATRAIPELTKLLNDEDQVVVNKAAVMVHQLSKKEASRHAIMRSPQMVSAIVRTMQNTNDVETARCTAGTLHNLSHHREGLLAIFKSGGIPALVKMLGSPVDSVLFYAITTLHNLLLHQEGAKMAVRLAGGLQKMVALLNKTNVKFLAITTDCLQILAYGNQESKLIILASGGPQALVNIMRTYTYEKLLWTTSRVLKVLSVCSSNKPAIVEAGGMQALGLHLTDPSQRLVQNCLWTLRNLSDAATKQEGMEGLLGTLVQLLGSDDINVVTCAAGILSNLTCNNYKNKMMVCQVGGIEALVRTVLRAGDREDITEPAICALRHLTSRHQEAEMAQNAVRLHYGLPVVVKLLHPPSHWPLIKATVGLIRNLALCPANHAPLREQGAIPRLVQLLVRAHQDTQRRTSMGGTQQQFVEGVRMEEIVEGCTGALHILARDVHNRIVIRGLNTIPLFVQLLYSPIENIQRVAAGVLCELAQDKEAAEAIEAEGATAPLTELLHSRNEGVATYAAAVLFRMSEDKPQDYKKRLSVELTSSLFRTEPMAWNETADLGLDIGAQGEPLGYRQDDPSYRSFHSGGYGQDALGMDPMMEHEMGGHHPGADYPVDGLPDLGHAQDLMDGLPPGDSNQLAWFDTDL

Question: For `CC(C)c1cc(C(C)C)c(CC(=O)NS(=O)(=O)Oc2c(C(C)C)cccc2C(C)C)c(C(C)C)c1` [avasimibe], which “effect of addition of cholesterol on viability” value [1] is on record?
Answer: did not affect the viability

Question: And the “cell viability compared to vehicle controls” value [1]?
Answer: significantly reduced cell viability

Question: Which “concentration inhibiting β-catenin/BCL9 complexes in Co-IP” value [2] does the source give for `COc1ccc(C)cc1CN1CCC(c2cc3ncccc3cn2)CC1` [C-3] here?
Answer: 20 µM

Question: For `O=C(Nc1ccccc1Oc1nc2ccccc2n2cnnc12)c1cccs1` [C-2], which PARP cleavage [3] is on record?
Answer: minor PARP cleavage at 10 and 20 μM

Question: And the “expression of AXIN2 or CD44 protein” value [3]?
Answer: did not affect their expression of AXIN2 or CD44 protein

Question: What about the “concentration inhibiting β-catenin/BCL9 complexes in Co-IP” value [2] of the same molecule?
Answer: 1 µM

Question: And the “inhibition of Wnt signaling (firefly/renilla luciferase ratio)” value [4]?
Answer: significantly inhibited Wnt signaling

Question: What about the “disruption of β-catenin complexes with E-cadherin” value [5] of the same molecule?
Answer: Neither compound disrupted the ability of β-catenin to form complexes with E-cadherin

Question: And the PARP cleavage [6]?
Answer: increased the cleavage of poly(adenosine diphosphate–ribose) polymerase (PARP)

Question: And the “abundance of active β-catenin (ABC)” value [6]?
Answer: decreased abundance of “active” dephosphorylated β-catenin

Question: And the “protein expression of AXIN2 and CD44” value [6]?
Answer: significantly decreased the protein expression of AXIN2 and CD44

Question: What about the proliferation [7] of the same molecule?
Answer: significantly reduced the proliferation

Question: What about the “expression of AXIN2 and CD44 mRNAs” value [8] of the same molecule?
Answer: significantly inhibited the expression of AXIN2 and CD44 mRNAs

Question: What does the source list for `CC[C@H](C)C(=O)O[C@H]1C[C@@H](C)C=C2C=C[C@H](C)[C@H](CC[C@@H]3C[C@@H](O)CC(=O)O3)[C@H]21` [lovastatin]?
Answer: effect of addition of cholesterol on viability [1]: did not affect the viability; cell viability compared to vehicle controls [1]: significantly reduced cell viability

Question: How did the “intracellular lipids (BODIPY)” value [9] turn out when `CCN(CC)CCO[C@H]1CC[C@@]2(C)C(=CC[C@@H]3[C@@H]2CC[C@]2(C)C(=O)CC[C@@H]32)C1.Cl` [U-18666A] was run?
Answer: substantial intracellular lipid accumulation

Question: With nonbiotinylated BCL9-HD2 peptide as the molecule, how does the Kd [10] read?
Answer: 2740 nM

Question: How did the “inhibition of Wnt signaling (firefly/renilla luciferase ratio)” value [4] turn out when `O=C1[C@H](Cc2ccc(O)cc2)N2C(=O)CCN(C(=O)NCc3ccccc3)[C@H]2CN1Cc1cccc2ccccc12` [ICG-001, reference compound] was run?
Answer: significantly inhibited Wnt signaling

Question: What about the “cell viability compared to vehicle controls” value [1] of the same molecule?
Answer: significantly reduced cell viability

Question: Does Biotin-LSQEQLEHRERSLQTLRDIQRM [N-terminal biotinylated BCL9-HD2 peptide] bind [11]?
Answer: binds
